Experimental data reported in ChEMBL document CHEMBL4825663 (J Med Chem, 2021).
Activity calls are given as the source filed them.

Columns and labels:
[1] = biological target: T1, Multidrug and toxin extrusion protein 2 (Homo sapiens, UniProt Q86VL8); assay: Inhibition of human MATE2K assessed as reduction in intracellular probe substrate accumulation upto 100 uM by microplate scintillation counter analysis relative to control; assay type: cell-based
T1 sequence (Q86VL8 whole entry): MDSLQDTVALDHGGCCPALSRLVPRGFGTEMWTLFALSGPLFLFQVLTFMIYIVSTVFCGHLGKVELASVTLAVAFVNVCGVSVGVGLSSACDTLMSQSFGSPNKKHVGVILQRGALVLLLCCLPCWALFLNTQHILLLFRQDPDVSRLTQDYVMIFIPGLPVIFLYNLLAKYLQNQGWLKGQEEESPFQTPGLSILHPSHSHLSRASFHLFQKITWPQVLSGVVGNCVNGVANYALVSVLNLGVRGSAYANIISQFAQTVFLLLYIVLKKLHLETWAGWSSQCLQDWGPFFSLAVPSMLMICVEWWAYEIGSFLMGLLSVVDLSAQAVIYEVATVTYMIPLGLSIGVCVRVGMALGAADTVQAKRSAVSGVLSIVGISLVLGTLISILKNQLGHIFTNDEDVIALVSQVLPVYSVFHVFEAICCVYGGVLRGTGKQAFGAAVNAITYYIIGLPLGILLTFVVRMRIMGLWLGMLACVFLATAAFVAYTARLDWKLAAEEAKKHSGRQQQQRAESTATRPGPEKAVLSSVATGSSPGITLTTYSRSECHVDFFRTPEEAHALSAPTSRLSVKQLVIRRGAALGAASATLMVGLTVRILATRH
Summary of the method: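 Cellular uptake-inhibition assays used Chinese hamster ovary, HEK293 or MDCKII cells stably expressing the respective human SLC transporter, run alongside the corresponding control cells. Inhibitor was tested at concentrations up to 100 μM.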

[2] = Half life in Beagle dog at 3 mg/kg, iv measured upto 48 hrs by LC-MS/MS analysis; assay type: ADME, organism-based, Canis lupus familiaris; details: in vivo
Summary of the method: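 Plasma pharmacokinetics in male Sprague-Dawley rats and male Beagle dogs (n = 3 per species), each given a single dose by IV at 3 mg/kg and by PO at 10 mg/kg. Cmax, Tmax, T1/2 and AUClast were derived for each route. F (%) was calculated from the PO and IV AUClast.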

Cytochrome P450 1A2 = biological target: T2, Cytochrome P450 1A2 (Homo sapiens, UniProt P05177); assay: Drug metabolism assessed as human CYP1A2-mediated metabolism; assay type: ADME; details: recombinant enzyme
T2 sequence (P05177 whole entry): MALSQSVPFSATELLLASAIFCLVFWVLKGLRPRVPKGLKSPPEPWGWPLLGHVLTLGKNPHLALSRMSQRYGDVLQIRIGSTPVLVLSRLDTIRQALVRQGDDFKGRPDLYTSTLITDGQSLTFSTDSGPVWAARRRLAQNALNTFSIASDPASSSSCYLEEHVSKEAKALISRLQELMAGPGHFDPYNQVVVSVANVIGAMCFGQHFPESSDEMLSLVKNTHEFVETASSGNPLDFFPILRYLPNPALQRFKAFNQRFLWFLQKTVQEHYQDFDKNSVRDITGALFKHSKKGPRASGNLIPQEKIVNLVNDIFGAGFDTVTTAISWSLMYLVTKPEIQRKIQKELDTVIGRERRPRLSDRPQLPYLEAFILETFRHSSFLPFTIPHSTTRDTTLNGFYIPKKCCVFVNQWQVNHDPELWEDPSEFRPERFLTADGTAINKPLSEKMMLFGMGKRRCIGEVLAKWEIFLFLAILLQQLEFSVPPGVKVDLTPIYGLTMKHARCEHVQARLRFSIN

Cytochrome P450 2B6 = biological target: T3, Cytochrome P450 2B6 (Homo sapiens, UniProt P20813); assay: Drug metabolism assessed as human CYP2B6-mediated metabolism; assay type: ADME; details: recombinant enzyme
T3 sequence (P20813 whole entry): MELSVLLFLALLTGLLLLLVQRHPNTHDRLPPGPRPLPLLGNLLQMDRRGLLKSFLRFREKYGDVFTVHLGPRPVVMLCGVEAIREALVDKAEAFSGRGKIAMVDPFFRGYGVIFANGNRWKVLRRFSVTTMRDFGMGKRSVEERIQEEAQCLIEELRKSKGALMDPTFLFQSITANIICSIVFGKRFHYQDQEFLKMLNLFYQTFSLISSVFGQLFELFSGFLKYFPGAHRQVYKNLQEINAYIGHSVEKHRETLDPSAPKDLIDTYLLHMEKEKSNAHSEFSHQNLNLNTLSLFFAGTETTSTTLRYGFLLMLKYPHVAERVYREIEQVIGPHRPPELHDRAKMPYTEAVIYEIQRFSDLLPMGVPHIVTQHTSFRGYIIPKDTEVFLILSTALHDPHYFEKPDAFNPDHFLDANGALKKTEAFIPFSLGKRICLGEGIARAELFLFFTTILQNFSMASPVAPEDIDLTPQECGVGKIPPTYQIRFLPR

[3] = Toxicity in Beagle dog assessed as histiocytosis in lymph nodes at >= 100 mg/kg, po and measured after 13 weeks; assay type: organism-based, Canis lupus familiaris; details: in vivo, 2184 h
[4] = Drug distribution in Sprague-Dawley rat brain; assay type: ADME, tissue-based; details: in vivo
[5] = Volume of distribution in Sprague-Dawley rat at 6 mg/kg, iv measured upto 24 hrs by LC-MS/MS analysis; assay type: ADME, organism-based; details: in vivo
[6] = Oral bioavailability in Sprague-Dawley rat at 20 mg/kg measured upto 24 hrs in presence of 10 mg/kg encequidar by LC-MS/MS analysis; assay type: ADME, organism-based; details: in vivo
[7] = Drug distribution in BALB/c mouse liver at 20 mg/kg, po measured upto 24 hrs in presence of 10 mg/kg encequidar by LC-MS/MS analysis; assay type: ADME, organism-based; details: in vivo
[8] = Drug distribution in Sprague-Dawley rat intestine at 20 mg/kg, po measured upto 168 hrs in presence of 10 mg/kg encequidar by LC-MS/MS analysis; assay type: ADME, organism-based; details: in vivo
[9] = Drug distribution in Sprague-Dawley rat kidney at 20 mg/kg, po measured upto 168 hrs in presence of 10 mg/kg encequidar by LC-MS/MS analysis; assay type: ADME, organism-based; details: in vivo
[10] = Ratio of drug concentration in BALB/c mouse large intestine to plasma at 20 mg/kg, po measured upto 24 hrs in presence of 10 mg/kg encequidar by LC-MS/MS analysis; assay type: ADME, organism-based
[11] = Ratio of drug concentration in BALB/c mouse stomach to plasma at 20 mg/kg, po measured upto 24 hrs in presence of 10 mg/kg encequidar by LC-MS/MS analysis; assay type: ADME, organism-based
MDA-MB-231 = assay: Antitumor activity against human MDA-MB-231 cells xenografted in athymic nude mouse assessed as reduction in median number of days for tumor to reach two tumor mass doubling at 40 mg/kg, po administered every other day for 4 doses in presence of 16 mg/kg encequidar and monitored for 70 to 82 days (reference value: 13.1 day); assay type: functional; details: time 70-82 day
SK-OV-3 = assay: Antitumor activity against human SK-OV-3 cells xenografted in athymic nude mouse assessed as tumor growth inhibition in presence of encequidar; assay type: functional
[12] = Neurotoxicity in Sprague-Dawley rat assessed as reduction in nociceptive threshold at 6 mg/kg, iv measured after day 5, 7, 11 and 14; assay type: toxicity, organism-based; details: in vivo
Summary of the method: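 Healthy rats received IV paclitaxel (Taxol) at 0 (vehicle), 3 or 6 mg/kg, four times at 2-day intervals (cumulative 12 or 24 mg/kg), n = 5/group. Paw pressure threshold (mmHg to elicit response, back paws) was measured by Randall–Selitto test. Data were analysed by one-way ANOVA, then Dunnett's test versus control.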

half-life [2] | Drug metabolism (Cytochrome P450 1A2) | Drug metabolism (Cytochrome P450 2B6) | Drug uptake [4] | Structure (SMILES) | inhibition (INH) [1] | Activity [3] | Vd [5] | bioavailability [6] | Drug uptake [7] | Drug uptake [8] | Drug uptake [9] | Kp at 24 h [10] | Kp at 24 h [11] | Time (MDA-MB-231) | Activity (SK-OV-3) | Activity [12]
16.9 h | Metabolite_Notdetected | Metabolite_Notdetected | Not Active | COc1cc2c(cc1OC)CN(CCc1ccc(-n3nnc(-c4cc(OC)c(OC)cc4NC(=O)c4cc(=O)c5ccccc5o4)n3)cc1)CC2 | < 50% | Toxic |  |  |  |  |  |  |  |  |  | 
 |  |  |  | CC(=O)O[C@H]1C(=O)[C@@]2(C)[C@H]([C@H](OC(=O)c3ccccc3)[C@]3(O)C[C@H](OC(=O)[C@H](O)[C@@H](NC(=O)c4ccccc4)c4ccccc4)C(C)=C1C3(C)C)[C@]1(OC(C)=O)CO[C@@H]1C[C@@H]2O [PACLITAXEL] |  |  | 23.6 L/kg | 41.3% | Active | Active | Active | > 1 | > 1 | >69 days | Active | Toxic
